Experiment [1] relates to U-266. Put plainly: Inhibition of cyclin D1 transcription in human U266 cells at 100 uM after 6 hrs by microarray analysis. Format: functional, cell-based. Summed up: (§1)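 U266 cells were seeded at 1 × 10⁶ cells/mL and treated 6 h in triplicate. RNA was purified, and 2-5 µg total RNA was converted to biotin-labelled cRNA by oligo-T7 reverse transcription and in vitro transcription with biotin-UTP/CTP. mRNA levels were then measured by microarray.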

For experiment [2], the system named is U-266. Put plainly: Inhibition of Bcl2-like 1 transcription in human U266 cells at 100 uM after 6 hrs by microarray analysis. It is filed as functional, cell-based. Summed up:
as §1

The test system of experiment [3] is U-266. Put plainly: Inhibition of MCL1 transcription in human U266 cells at 100 uM after 6 hrs by microarray analysis. Format: functional, cell-based. An outline of the steps:
as §1

Experiment [4] relates to U-266. In words: Induction of apoptosis in human U266 cells assessed as caspase activation after 4 days by Apo-ONE Homogeneous caspase 3/7 assay. Format: functional, cell-based. An outline of the steps:
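Homogeneous caspase 3/7 (Apo-ONE) luminescent/fluorescent signal used as apoptosis read-out in cells under compound treatment. U266 cultured in RPMI1640 with 10% heat-inactivated FBS and Pen-Strep.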

Another experiment has as its system A2780. In words: Induction of apoptosis in human A2780 cells assessed as caspase activation after 4 days by Apo-ONE Homogeneous caspase 3/7 assay. Format: functional, cell-based.
Experiment [5] has as its target Signal transducer and activator of transcription 3 (Homo sapiens) (UniProt P40763). In words: Inhibition of STAT3 Y705 phosphorylation in human HeLa cells by Western blot analysis. Format: cell-based. On the technique in general: A western blot detects proteins with antibodies after separation by electrophoresis.
For experiment [6] the target is unchanged. Put plainly: Inhibition of IFN-alpha-induced STAT3 Y705 phosphorylation in serum starved human HeLa cells by Western blot analysis. Format: cell-based. An outline of the steps:
(§2)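 HeLa or DU145 cells in DMEM + 10% heat-inactivated FBS, ~80% confluent, were serum-starved overnight and treated with compound for 1 h. IFN-alpha 20000 units/mL was then added for 20 min. Cells were collected in 1.1X LDS sample buffer, sonicated, and analysed by Western blot for phospho-STAT3 Y705 with fluorescent secondary detection.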

For experiment [7] the target is unchanged. Put plainly: Inhibition of STAT3 Y705 phosphorylation in human DU145 cells by Western blot analysis. It is filed as cell-based. Conditions: DU-145.
The target is the same in experiment [8]. Put plainly: Inhibition of IFN-alpha-induced STAT3 Y705 phosphorylation in serum starved human DU145 cells by Western blot analysis. Particulars: DU-145. Format: cell-based. Summed up:
as §2

Experiment [9] concerns the target RAC-alpha serine/threonine-protein kinase (Homo sapiens) (UniProt P31749). Put plainly: Inhibition of AKT-mTOR pathway in human U266 cells assessed as p70S6 kinase T389 phosphorylation by Western blot. Format: cell-based. Particulars: U-266. Summed up:
(§3)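 Steady-state phosphorylation: exponentially growing U266 cells (1 × 10⁶ cells at 2 × 10⁵ cells/mL, RPMI1640 + 10% FBS) were treated with compound for 1 h. Cells were lysed in PhosphoSafe reagent with protease inhibitors. Western blot used primary antibodies (1:1000, 2 h) and fluorescent secondaries (1 h) at room temperature. A representative blot from several repeats is shown.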

For experiment [10] the target is unchanged. Put plainly: Inhibition of AKT-mTOR pathway in human U266 cells assessed as S6-S240/244 phosphorylation by Western blot. Conditions: U-266. It is filed as cell-based. Summed up: as §3
Experiment [11] in a line: Inhibition of MAPK pathway in human U266 cells assessed as p44/42 MAPK T202/204 phosphorylation by Western blot. It is filed as cell-based. Conditions: U-266. An outline of the steps: as §3
Experiment [12] deals with Signal transducer and activator of transcription 3 (Homo sapiens) (UniProt P40763). In words: Inhibition of STAT3 S727 phosphorylation in human U266 cells. Format: cell-based. Conditions: U-266. An outline of the steps: as §3
Signal transducer and activator of transcription 3 (Homo sapiens), sequence (P40763 whole entry): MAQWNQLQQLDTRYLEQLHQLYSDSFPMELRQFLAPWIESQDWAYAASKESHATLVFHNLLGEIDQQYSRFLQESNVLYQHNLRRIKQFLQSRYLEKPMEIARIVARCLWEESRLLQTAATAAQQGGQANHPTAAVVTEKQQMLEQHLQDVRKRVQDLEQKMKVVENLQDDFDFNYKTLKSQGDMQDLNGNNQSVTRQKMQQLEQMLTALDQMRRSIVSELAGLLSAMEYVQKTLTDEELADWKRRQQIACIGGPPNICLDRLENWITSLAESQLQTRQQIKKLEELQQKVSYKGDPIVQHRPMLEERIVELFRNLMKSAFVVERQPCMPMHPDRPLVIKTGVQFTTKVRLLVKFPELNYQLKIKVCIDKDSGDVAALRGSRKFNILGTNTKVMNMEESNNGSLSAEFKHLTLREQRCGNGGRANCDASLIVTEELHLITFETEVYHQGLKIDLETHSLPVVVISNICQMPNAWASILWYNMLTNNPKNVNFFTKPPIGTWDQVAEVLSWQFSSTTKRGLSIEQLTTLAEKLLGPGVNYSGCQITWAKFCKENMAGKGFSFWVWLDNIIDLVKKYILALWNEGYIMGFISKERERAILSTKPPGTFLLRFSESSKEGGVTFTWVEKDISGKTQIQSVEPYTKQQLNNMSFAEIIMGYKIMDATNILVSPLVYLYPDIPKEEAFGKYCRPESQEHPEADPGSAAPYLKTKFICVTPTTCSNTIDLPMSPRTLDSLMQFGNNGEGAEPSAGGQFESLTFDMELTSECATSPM
Experiment [13] shares this target. In words: Inhibition of IL6-induced STAT3 Y705 phosphorylation in serum starved human U266 cells by Western blot analysis. It is filed as cell-based. Particulars: U-266.
Experiment [14] has the same target. In words: Inhibition of IFN-alpha-induced STAT3 Y705 phosphorylation in serum starved human U266 cells by Western blot analysis. It is filed as cell-based. Conditions: U-266. An outline of the steps: (§4)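 U266 cells in RPMI1640 + 10% heat-inactivated FBS were serum-starved 2 h, treated with compound 1 h, then stimulated with human IFN-alpha 20000 units/mL for 20 min. Cells were lysed in PhosphoSafe extraction reagent with protease inhibitors and analysed by Western blot with phospho-specific antibodies. JAK antibodies were used at 1:500 with milk blocking, others at 1:1000. Fluorescent secondaries were used.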

The target of experiment [15] is Tyrosine-protein kinase JAK1 (Homo sapiens) (UniProt P23458). Put plainly: Inhibition of IFN-alpha-induced JAK1 Y1022/1023 phosphorylation in serum starved human U266 cells by Western blot analysis. Format: cell-based. Conditions: U-266. Summed up: as §4
Tyrosine-protein kinase JAK1 (Homo sapiens), sequence (P23458 whole entry): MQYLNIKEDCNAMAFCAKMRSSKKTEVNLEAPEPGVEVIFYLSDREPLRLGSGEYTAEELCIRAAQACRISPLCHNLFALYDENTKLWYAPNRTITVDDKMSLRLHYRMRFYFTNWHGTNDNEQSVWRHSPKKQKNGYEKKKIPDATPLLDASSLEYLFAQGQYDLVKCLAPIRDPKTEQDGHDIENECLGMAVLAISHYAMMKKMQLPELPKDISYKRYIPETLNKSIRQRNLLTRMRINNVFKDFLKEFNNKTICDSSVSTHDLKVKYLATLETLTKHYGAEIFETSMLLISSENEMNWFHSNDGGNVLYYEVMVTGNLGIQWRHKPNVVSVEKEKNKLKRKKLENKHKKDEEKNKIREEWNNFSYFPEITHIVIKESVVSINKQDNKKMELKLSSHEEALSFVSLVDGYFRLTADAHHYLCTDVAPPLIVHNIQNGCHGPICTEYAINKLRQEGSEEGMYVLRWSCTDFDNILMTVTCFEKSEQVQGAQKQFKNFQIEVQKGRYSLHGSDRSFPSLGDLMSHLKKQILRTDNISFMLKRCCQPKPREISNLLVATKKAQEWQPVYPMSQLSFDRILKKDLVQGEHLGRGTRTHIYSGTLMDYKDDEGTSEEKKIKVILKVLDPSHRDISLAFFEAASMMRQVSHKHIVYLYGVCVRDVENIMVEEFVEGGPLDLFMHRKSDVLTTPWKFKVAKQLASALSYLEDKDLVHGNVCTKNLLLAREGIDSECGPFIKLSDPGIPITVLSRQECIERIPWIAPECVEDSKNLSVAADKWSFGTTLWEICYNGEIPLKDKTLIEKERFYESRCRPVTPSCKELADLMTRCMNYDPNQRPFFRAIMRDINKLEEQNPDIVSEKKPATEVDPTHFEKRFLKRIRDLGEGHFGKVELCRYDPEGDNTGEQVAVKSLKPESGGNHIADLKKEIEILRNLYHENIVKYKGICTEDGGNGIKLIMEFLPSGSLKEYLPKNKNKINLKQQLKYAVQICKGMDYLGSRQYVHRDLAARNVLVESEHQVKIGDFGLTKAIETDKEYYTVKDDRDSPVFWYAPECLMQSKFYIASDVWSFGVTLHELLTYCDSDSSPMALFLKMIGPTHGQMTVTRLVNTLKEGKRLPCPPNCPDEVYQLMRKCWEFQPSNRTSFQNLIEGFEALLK
The target of experiment [16] is Tyrosine-protein kinase JAK2 (Homo sapiens) (UniProt O60674). Put plainly: Inhibition of IFN-alpha-induced JAK2 Y1007/1008 phosphorylation in serum starved human U266 cells by Western blot analysis. Format: cell-based. Conditions: U-266. Summed up:
as §4

The target of experiment [17] is Non-receptor tyrosine-protein kinase TYK2 (Homo sapiens) (UniProt P29597). In words: Inhibition of IFN-alpha-induced Tyk2 Y1054/1055 phosphorylation in serum starved human U266 cells by Western blot analysis. It is filed as cell-based. Particulars: U-266. An outline of the steps:
as §4

In experiment [18] the target is T1, Signal transducer and activator of transcription 5A (Homo sapiens) (UniProt P42229).
T1 sequence (whole entry): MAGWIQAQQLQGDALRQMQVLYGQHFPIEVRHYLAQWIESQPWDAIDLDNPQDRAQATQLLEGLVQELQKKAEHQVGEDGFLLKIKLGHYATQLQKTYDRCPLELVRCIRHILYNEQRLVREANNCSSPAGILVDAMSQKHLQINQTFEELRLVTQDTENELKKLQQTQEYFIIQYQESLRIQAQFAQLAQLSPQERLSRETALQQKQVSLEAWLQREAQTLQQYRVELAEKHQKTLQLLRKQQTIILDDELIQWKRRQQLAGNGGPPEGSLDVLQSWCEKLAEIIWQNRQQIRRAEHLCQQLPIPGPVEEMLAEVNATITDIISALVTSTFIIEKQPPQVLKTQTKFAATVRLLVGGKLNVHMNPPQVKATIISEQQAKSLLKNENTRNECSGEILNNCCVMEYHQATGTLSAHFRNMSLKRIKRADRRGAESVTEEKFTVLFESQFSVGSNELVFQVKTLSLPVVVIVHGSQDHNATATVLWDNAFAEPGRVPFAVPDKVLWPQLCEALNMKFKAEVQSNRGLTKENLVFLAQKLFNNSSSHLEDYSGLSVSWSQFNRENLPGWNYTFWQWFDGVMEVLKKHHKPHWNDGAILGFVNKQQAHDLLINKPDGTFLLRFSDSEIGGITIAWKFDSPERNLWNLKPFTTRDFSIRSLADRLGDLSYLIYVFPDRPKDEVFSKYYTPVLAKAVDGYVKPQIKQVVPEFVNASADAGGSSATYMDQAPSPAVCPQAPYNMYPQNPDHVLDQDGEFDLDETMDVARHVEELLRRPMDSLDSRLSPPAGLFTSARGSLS
In words: Inhibition of BCR-ABL-activated STAT5 Y694/699 phosphorylation in human K562 cells. Format: cell-based. An outline of the steps:
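K562 cells (1 × 10⁶ cells at 1 × 10⁶ cells/mL, RPMI1640 + 10% FBS) were treated with compound for 1 h. Lysates in PhosphoSafe reagent were analysed by Western blot with anti-phospho-STAT5 Tyr694/Tyr699 (1:1000) and fluorescent secondary detection.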

In a further experiment the test system is A-431. In words: Inhibition of EGF-stimulated MAPK activation in human A431 cells. Format: cell-based.
Experiment [19] deals with Tyrosine-protein kinase JAK1 (Homo sapiens) (UniProt P23458). Put plainly: Inhibition of JAK1 at 1 uM. Summed up:
(§5)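 In vitro JAK1, JAK2 and JAK3 enzyme kinase assay, each tested at 1 and 10 µM compound.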

Experiment [20] has as its target Tyrosine-protein kinase JAK2 (Homo sapiens) (UniProt O60674). Put plainly: Inhibition of JAK2 at 1 uM. An outline of the steps: as §5
Experiment [21] deals with T2, Tyrosine-protein kinase JAK3 (Homo sapiens) (UniProt P52333).
T2 sequence (whole entry): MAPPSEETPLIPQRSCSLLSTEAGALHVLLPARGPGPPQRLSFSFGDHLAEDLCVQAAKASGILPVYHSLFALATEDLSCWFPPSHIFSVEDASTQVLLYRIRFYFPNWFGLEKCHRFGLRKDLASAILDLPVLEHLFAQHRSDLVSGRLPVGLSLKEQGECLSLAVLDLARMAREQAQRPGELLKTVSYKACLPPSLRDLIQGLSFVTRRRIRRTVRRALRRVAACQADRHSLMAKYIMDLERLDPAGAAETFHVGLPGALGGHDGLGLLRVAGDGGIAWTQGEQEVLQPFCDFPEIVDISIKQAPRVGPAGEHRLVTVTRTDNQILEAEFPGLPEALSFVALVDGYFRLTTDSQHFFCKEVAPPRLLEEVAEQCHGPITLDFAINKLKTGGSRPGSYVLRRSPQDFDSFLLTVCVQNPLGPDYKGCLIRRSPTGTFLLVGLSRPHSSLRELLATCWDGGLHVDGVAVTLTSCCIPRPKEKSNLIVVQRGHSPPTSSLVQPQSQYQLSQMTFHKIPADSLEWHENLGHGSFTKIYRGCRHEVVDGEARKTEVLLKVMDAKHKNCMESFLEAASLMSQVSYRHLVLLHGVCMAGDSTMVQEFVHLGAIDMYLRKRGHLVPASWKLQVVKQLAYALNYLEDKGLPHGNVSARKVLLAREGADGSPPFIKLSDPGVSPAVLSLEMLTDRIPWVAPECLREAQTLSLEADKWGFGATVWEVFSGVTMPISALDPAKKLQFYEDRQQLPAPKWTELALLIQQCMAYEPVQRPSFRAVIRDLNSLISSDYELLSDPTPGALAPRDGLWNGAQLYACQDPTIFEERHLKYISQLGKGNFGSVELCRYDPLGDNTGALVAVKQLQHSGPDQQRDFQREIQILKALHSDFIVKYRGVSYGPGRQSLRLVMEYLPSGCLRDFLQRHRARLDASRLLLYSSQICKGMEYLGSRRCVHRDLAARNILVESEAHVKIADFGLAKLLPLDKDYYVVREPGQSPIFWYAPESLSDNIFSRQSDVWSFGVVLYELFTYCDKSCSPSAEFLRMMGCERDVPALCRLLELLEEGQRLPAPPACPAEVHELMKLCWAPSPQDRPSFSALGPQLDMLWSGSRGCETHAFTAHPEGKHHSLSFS
In words: Inhibition of JAK3 at 1 uM. An outline of the steps:
as §5

In experiment [22] the target is Tyrosine-protein kinase JAK1 (Homo sapiens) (UniProt P23458). In words: Inhibition of JAK1 at 10 uM. An outline of the steps:
as §5

For experiment [23], the target named is Tyrosine-protein kinase JAK2 (Homo sapiens) (UniProt O60674). In words: Inhibition of JAK2 at 10 uM. Summed up: as §5
Tyrosine-protein kinase JAK2 (Homo sapiens), sequence (O60674 whole entry): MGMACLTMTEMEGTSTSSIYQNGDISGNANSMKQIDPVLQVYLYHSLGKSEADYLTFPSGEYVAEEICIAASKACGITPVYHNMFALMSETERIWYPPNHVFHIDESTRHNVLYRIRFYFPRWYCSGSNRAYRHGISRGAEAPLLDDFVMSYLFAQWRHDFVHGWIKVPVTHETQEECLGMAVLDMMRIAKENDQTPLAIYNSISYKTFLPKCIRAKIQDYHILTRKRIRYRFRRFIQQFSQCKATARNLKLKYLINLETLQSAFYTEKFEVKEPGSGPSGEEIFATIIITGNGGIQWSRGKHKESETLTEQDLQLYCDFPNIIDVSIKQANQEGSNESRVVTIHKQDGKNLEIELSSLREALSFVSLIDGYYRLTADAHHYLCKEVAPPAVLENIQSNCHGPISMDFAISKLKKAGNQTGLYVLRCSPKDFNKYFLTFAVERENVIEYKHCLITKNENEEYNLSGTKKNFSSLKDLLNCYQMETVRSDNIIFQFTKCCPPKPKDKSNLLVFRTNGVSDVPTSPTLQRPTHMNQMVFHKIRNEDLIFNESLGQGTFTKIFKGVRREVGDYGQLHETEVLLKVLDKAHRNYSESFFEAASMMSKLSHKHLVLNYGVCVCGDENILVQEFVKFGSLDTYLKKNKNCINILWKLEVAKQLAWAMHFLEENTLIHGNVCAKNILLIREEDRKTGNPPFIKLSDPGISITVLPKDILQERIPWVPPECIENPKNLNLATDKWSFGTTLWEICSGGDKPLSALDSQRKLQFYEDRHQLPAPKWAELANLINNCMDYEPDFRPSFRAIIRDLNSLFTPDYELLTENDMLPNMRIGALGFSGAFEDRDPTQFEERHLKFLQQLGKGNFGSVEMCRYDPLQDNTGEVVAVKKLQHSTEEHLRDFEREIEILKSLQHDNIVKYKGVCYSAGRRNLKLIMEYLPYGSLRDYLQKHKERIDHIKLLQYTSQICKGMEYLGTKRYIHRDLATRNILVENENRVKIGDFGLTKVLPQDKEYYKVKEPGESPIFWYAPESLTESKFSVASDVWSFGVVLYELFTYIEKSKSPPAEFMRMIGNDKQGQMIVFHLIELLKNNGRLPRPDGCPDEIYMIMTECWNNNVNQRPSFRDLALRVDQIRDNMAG
Experiment [24] concerns the target T2, Tyrosine-protein kinase JAK3 (Homo sapiens). Put plainly: Inhibition of JAK3 at 10 uM. An outline of the steps: as §5
Experiment [25] has as its system U-266. In words: Inhibition of Bcl2-like 1 transcription in human U266 cells at 0.5 uM after 6 hrs by microarray analysis. Format: functional, cell-based. An outline of the steps:
as §1

Experiment [26] deals with U-266. In words: Inhibition of MCL1 transcription in human U266 cells at 0.5 uM after 6 hrs by microarray analysis. Format: functional, cell-based. Summed up:
as §1

The test system of experiment [27] is U-266. In words: Inhibition of cyclin D1 transcription in human U266 cells at 0.5 uM after 6 hrs by microarray analysis. It is filed as functional, cell-based. Summed up:
as §1

Molecules are shown by their SMILES. Active and inactive are the calls of the source. The calls are words filed in the database; no cut-off is given here.

RAC-alpha serine/threonine-protein kinase (Homo sapiens), sequence (P31749 whole entry): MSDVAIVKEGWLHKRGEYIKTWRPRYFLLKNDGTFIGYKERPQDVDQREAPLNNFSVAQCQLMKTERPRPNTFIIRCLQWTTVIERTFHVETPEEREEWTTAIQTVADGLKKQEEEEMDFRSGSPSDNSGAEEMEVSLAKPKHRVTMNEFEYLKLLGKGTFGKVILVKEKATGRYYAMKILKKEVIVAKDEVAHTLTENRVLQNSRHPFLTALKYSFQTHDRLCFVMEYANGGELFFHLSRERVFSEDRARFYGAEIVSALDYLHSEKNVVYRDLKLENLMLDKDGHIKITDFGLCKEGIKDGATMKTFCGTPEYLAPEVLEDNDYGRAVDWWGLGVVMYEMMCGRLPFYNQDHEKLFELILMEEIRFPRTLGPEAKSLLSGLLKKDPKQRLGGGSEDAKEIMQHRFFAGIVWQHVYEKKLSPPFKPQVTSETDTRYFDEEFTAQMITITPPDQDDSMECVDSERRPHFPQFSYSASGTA
Non-receptor tyrosine-protein kinase TYK2 (Homo sapiens), sequence (P29597 whole entry): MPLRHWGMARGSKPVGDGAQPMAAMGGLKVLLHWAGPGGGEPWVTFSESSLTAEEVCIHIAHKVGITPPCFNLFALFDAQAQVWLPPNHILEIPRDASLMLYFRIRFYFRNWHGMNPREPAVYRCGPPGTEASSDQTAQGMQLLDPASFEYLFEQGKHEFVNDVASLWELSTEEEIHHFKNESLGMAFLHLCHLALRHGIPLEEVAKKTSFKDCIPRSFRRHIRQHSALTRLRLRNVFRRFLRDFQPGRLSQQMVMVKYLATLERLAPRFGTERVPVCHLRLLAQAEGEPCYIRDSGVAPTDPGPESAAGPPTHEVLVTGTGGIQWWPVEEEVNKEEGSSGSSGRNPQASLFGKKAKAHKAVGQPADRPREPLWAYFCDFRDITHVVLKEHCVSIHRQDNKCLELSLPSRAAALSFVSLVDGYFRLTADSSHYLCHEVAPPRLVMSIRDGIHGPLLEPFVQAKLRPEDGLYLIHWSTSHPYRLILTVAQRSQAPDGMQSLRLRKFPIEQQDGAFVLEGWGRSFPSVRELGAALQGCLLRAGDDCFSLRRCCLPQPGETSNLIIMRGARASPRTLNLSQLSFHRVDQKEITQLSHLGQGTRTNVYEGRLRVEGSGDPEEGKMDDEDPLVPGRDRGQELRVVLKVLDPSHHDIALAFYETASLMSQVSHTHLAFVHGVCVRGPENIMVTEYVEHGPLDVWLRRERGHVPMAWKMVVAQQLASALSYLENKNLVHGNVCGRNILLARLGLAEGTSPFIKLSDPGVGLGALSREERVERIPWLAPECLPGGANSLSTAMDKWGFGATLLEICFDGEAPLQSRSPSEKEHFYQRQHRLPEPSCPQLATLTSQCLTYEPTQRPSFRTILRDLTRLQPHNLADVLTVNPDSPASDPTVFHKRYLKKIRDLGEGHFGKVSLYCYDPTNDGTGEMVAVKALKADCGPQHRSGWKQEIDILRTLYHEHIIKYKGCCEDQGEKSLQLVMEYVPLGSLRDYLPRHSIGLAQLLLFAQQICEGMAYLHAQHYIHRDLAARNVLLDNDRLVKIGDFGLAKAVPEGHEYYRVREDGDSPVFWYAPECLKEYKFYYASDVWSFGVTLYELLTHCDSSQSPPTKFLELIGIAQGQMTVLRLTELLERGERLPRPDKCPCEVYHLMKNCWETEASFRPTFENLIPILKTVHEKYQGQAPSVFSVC

Consider `N#C/C(=C\c1ccc(O)c(O)c1)C(=O)NCc1ccccc1`, for which the outcome in the experiment with U-266 [1], in the experiment on U-266 [2] and with U-266 [3] was Active.

On to `CCOC(=O)c1cn(-c2c(F)c(F)c(F)c(F)c2F)c2c(F)c(F)c(F)c(F)c2c1=O`, for which the outcome in the experiment with U-266 [4] was Active. The result in the experiment on A2780 was inactive.

Consider `CCOC(=O)c1cn(-c2c(F)c(F)c(C#N)c(F)c2F)c2c(F)c(F)c(F)cc2c1=O`, for which the result (in experiment [5]; in experiment [6]; in experiment [7]; in experiment [8]; in the experiment on U-266 [4]; in experiment [13]) was Active. In addition, the result (in [14]; in experiment [15]; in experiment [16]; in experiment [17]; in the experiment on U-266 [25]; in the experiment on U-266 [26]) was Active. The result in the experiment with U-266 [27] was Active. The outcome (in [9]; in experiment [10]; in [11]; in experiment [12]; in experiment [18]; in the experiment on A-431) was inactive. The outcome in [19], in experiment [20], in experiment [21], in [22], in experiment [23] and in [24] was inactive.

The record behind these values is ChEMBL document CHEMBL1155075, “Inhibition of the signal transducer and activator of transcription-3 (STAT3) signaling pathway by 4-oxo-1-phenyl-1,4-dihydroquinoline-3-carboxylic acid esters” (J Med Chem, 2008).
